For one data set, the species on record is Sus scrofa. Briefly: Inhibition of pig ACE. The essentials:
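Porcine ACE; same format as the NEP assay. Substrate o-aminobenzoyl-Gly-Gly-p-nitro-Phe-Pro-OH, 10 µM final, in 50 mM Tris-Cl pH 7.4 (37 °C) with 300 mM NaCl. Stopped with 2 mM EDTA; fluorescence read-out. IC50 from dilution series.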

A short description of data set [1]: Inhibition of dog kidney cortex NEP at pH 7. On the set-up: species or system Canis lupus familiaris.
The nature of data set [2]: Clearance in rat at 1 mg/kg, iv and 1 mg/kg, po. The class given is ADME, organism-based. Conditions: in vivo. The essentials:
(§1)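 Male CD rats, jugular vein cannulated under general anaesthesia; dosed 1 mg/kg iv (tail vein) and po (gavage). Serial 0.2 ml blood samples taken from the cannula into heparin, centrifuged to plasma, stabilised with 0.01 parts 85% phosphoric acid, frozen. Plasma levels measured by LC–MS–MS after C18 solid-phase extraction, with internal standard.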

Data set [3] can be described thus: Permeability from apical to basolateral side of the Caco-2 cell membrane at pH 7.4. The class given is ADME, cell-based. Conditions: human, Caco-2, pH 7.4. The essentials:
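Caco-2 monolayers; apparent permeability (Papp) measured with pH 7.4 in both apical and basolateral chambers.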
In general terms: Caco-2 cells form a polarised layer with tight junctions and transporters.

The nature of data set [4]: Distribution coefficient, log D in n-octanol and phosphate buffer at pH 7.4. The format is physicochemical.
Data set [5] in a line: Volume of distribution in rat at 1 mg/kg, iv and 1 mg/kg, po. The class given is ADME, organism-based. Conditions: in vivo, read-out: Vdss. The essentials: as §1
Data set [6] can be described thus: Fraction unbound ligand in rat at 1 mg/kg, iv and 1 mg/kg, po. The settings on record: in vivo. The class given is ADME, organism-based. The essentials:
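Fraction unbound in rat plasma measured at 1 µg/ml by equilibrium dialysis against isotonic Krebs–Ringer bicarbonate buffer, pH 7.4.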

The target of data set [7] is T1, Endothelin-converting enzyme 1 (Homo sapiens) (UniProt P42892).
T1 sequence (whole entry): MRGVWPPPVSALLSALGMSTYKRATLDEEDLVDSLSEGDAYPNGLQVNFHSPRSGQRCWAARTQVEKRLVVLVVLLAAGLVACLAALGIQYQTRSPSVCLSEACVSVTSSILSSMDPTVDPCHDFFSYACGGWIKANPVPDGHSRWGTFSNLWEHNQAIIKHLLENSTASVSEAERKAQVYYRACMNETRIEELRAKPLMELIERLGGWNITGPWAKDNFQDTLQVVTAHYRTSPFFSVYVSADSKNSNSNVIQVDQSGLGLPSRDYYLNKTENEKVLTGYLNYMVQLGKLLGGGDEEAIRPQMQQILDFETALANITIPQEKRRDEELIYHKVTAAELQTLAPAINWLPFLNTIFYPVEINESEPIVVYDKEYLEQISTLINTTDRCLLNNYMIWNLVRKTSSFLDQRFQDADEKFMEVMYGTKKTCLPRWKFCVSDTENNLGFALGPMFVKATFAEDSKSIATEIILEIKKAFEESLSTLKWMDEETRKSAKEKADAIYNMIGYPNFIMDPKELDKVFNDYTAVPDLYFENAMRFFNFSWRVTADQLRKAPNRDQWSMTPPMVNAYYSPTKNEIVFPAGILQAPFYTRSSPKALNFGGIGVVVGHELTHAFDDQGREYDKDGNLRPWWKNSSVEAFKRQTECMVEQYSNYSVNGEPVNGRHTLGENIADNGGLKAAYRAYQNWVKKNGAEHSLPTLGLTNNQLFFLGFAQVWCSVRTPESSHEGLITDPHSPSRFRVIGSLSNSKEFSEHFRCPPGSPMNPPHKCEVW
Briefly: Inhibition of human ECE1. The essentials:
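Human ECE-1, run like the ACE assay (50 mM Tris-Cl pH 7.4, 300 mM NaCl, EDTA stop), with Big ET-1 as substrate. IC50 from dilution series.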

Data set [8] in a line: Half life in rat at 1 mg/kg, iv and 1 mg/kg, po. The class given is ADME, organism-based. The settings on record: in vivo. The essentials:
as §1

Data set [9] can be described thus: Metabolic stability in human liver microsomes at 1 uM. The class given is ADME, Microsome. The essentials: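 Human liver microsomes, 1 µM compound with 0.5 µM CYP. Reported as first-order compound disappearance half-life.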
Data set [10] is described as follows: Inhibition of dog kidney cortex NEP at pH 7.4. On the set-up: species or system Canis lupus familiaris.
The next data set is filed under the species Homo sapiens. Briefly: Protein binding in human plasma at 1 ug/ml by equilibrium dialysis. The settings on record: read-out: PPB (converted).
Data set [11] can be described thus: Oral bioavailability in rat at 1 mg/kg, iv and 1 mg/kg, po. The format is ADME, organism-based. Conditions: in vivo. The essentials:
as §1

Molecules are shown by their SMILES. pIC50: −log10 of the molar value.

As to `CCCCCCCNC(=O)C1(CC(CCOC)C(=O)O)CCCC1` (stereo not drawn), the Activity in the data set listed under Sus scrofa was over 3 µM. In addition, in [1], the pIC50 was 8.10.

In the data set filed under Sus scrofa, `COCCC(CC1(C(=O)N[C@H]2C[C@@H]2c2ccc(Cl)cc2)CCCC1)C(=O)O` (relative stereo) yielded an Activity of over 3 µM. In addition, the pIC50 in data set [1] was 7.68.

`COCCC(CC1(C(=O)N[C@H]2C[C@@H]2c2ccccc2)CCCC1)C(=O)O` (relative stereo) yielded an Activity in the data set filed under Sus scrofa of over 3 µM. The same molecule gave a pIC50 in [1] of 7.00.

In the case of `CCCCC[C@@H]1C[C@H]1NC(=O)C1(CC(CCOC)C(=O)O)CCCC1` (relative stereo), in the data set listed under Sus scrofa, the Activity is over 3 µM. In addition, the pIC50 in data set [1] is 8.00.

For `COCCC(CC1(C(=O)NCCCc2ccc(F)cc2)CCCC1)C(=O)O` (stereo not drawn), in the data set filed under Sus scrofa, the Activity is over 3 µM. In addition, the pIC50 in data set [1] was 7.82.

Molecule `COCCC(CC1(C(=O)NCCCc2ccc(OC)cc2)CCCC1)C(=O)O` (stereo not drawn) yielded an Activity in the data set listed under Sus scrofa of over 3 µM. In addition, in data set [1], the pIC50 is 8.70.

Take `COCCC(CC1(C(=O)NCCc2ccc(OC)cc2)CCCC1)C(=O)O` (stereo not drawn): the Activity in the data set listed under Sus scrofa is over 3 µM. This molecule gave a pIC50 in data set [1] of 6.43.

`COCCC(CC1(C(=O)NCCCc2ccc(Cl)cc2)CCCC1)C(=O)O` (stereo not drawn) registered an Activity in the data set filed under Sus scrofa of over 3 µM. The same molecule showed a pIC50 in data set [1] of 8.70.

The molecule `COCCC(CC1(C(=O)Nc2nnc(Cc3ccccc3)s2)CCCC1)C(=O)O` (stereo not drawn) returned an Activity in the data set listed under Sus scrofa of over 3 µM. In addition, the negative-log IC50 (pIC50) in data set [1] was 8.30.

`COCCC(CC1(C(=O)NCCc2ccccc2)CCCC1)C(=O)O` (stereo not drawn) registered an Activity in the data set listed under Sus scrofa of over 3 µM. Also, in data set [1], the pIC50 is 6.30.

With `CCC[C@H](CC1(C(=O)Nc2nnc(CC)s2)CCCC1)C(=O)O`, the clearance in data set [2] was 3 mL/min/kg. Besides, the Papp A→B in data set [3] is 9 ×10⁻⁶ cm/s. In addition, the Activity (in the data set listed under Sus scrofa; in data set [7]) was over 3 µM each time. The same molecule returned a logD in data set [4] of 0.5. Moreover, in data set [5], the Vd was 0.44 L/kg. In addition, the Fu in [6] came to 0.106. The half-life in [8] is 1.7 h. For the same molecule, in [9], the half-life at 1 µM was over 2 h. Further, the pIC50 in [1] was 7.63.

For the molecule `COCC[C@H](CC1(C(=O)NCCCc2ccc(F)cc2)CCCC1)C(=O)O`, in data set [2], the clearance was determined as 13 mL/min/kg. For the same molecule, the Papp A→B in [3] worked out at 12 ×10⁻⁶ cm/s. For the same molecule, the Activity (in the data set listed under Sus scrofa; in data set [7]) was over 3 µM throughout. In addition, the logD in data set [4] was 0.5. For the same molecule, the Vd in data set [5] turned out to be 2.7 L/kg. For the same molecule, the pIC50 was 8.06 in [10] and 8.70 in data set [1]. The fraction unbound in data set [6] came to 0.138. In addition, in data set [8], the half-life was 2.4 h. The molecule also yielded a half-life at 1 µM in [9] of over 2 h. The fraction unbound at 1 ug/ml in the data set listed under Homo sapiens is 0.124. For the same molecule, the bioavailability in data set [11] was 138%.

With `COCCC(CC1(C(=O)NC2(CO)Cc3ccccc3C2)CCCC1)C(=O)O` (stereo not drawn), the Activity in the data set filed under Sus scrofa was over 3 µM. In data set [1], this molecule showed a pIC50 of 7.96.

`COCC(CC1(C(=O)N[C@H]2C[C@@H]2c2ccc(Cl)cc2)CCCC1)C(=O)O` (relative stereo) had an Activity in the data set filed under Sus scrofa of over 3 µM. In [1], this molecule had a pIC50 of 7.70.

Consider `COCCC(CC1(C(=O)NCCCc2ccccc2)CCCC1)C(=O)O` (stereo not drawn), for which, in the data set filed under Sus scrofa, the Activity was over 3 µM. In data set [1], this molecule gave a pIC50 of 7.46.

In data set [3], `COCC[C@H](CC1(C(=O)N[C@@H]2C[C@H]2c2ccc(OC)cc2)CCCC1)C(=O)O` showed a Papp A→B of 7 ×10⁻⁶ cm/s. The Activity (in the data set listed under Sus scrofa; in [7]) was over 3 µM in each case. The molecule also registered a logD in data set [4] of 0.3. The figures for the pIC50 in data set [10] and in data set [1] were 8.24 and 8.10, respectively. Further, the half-life at 1 µM in [9] was over 2 h. Besides, in the data set filed under Homo sapiens, the fraction unbound at 1 ug/ml is 0.032.

In the data set filed under Sus scrofa, `COCCC(CC1(C(=O)N[C@@H]2C[C@H]2c2ccc(F)cc2)CCCC1)C(=O)O` (relative stereo) showed an Activity of over 3 µM. Further, the pIC50 in [1] was 7.40.

The molecule `CCCC(CC1(C(=O)N[C@H]2C[C@@H]2c2ccccc2)CCCC1)C(=O)O` (relative stereo) showed an Activity in the data set filed under Sus scrofa of over 3 µM. The same molecule had a negative-log IC50 (pIC50) in data set [1] of 6.80.

`CCCCc1ccnc(NC(=O)C2(CC(CCOC)C(=O)O)CCCC2)c1` (stereo not drawn): in the data set filed under Sus scrofa, the Activity was over 3 µM. Also, the negative-log IC50 (pIC50) in data set [1] was 7.77.

`COCCC(CC1(C(=O)N[C@@H]2C[C@H]2c2ccc(OC)cc2)CCCC1)C(=O)O` (relative stereo): the Activity in the data set filed under Sus scrofa is over 3 µM. This molecule had a pIC50 in data set [1] of 8.10.

On to `CCCC(CC1(C(=O)Nc2nnc(CC)s2)CCCC1)C(=O)O` (stereo not drawn), for which the Activity in the data set filed under Sus scrofa is over 3 µM. The pIC50 in [1] was 7.22.

`COCCC(CC1(C(=O)NCCOc2ccc(OC)cc2)CCCC1)C(=O)O` (stereo not drawn) yielded an Activity in the data set listed under Sus scrofa of over 3 µM. In addition, the pIC50 in [1] was 7.46.

For `COCC(CC1(C(=O)N[C@H]2C[C@@H]2c2ccccc2)CCCC1)C(=O)O` (relative stereo), in the data set listed under Sus scrofa, the Activity is over 3 µM. In addition, in data set [1], the pIC50 was 7.19.

On to `COCCC(CC1(C(=O)NC(C)Cc2ccccc2)CCCC1)C(=O)O` (stereo not drawn), for which the Activity in the data set listed under Sus scrofa was over 3 µM. For the same molecule, the pIC50 in data set [1] was 6.37.

Broadly, the pIC50 is −log10 of the IC50, conventionally taken in molar units. A high value points to a low IC50. The term Papp A→B denotes how fast a substance crosses the layer from the apical side. In general, logD refers to the decadic logarithm of the distribution of all forms, ionised or not, between an organic phase and buffer at a given pH. Read a high logD as higher lipophilicity. As usually defined, the half-life is the time in which the quantity being followed falls by half. A low value points to rapid decline.

Source of the values: ChEMBL document CHEMBL1144531, “Novel selective inhibitors of neutral endopeptidase for the treatment of female sexual arousal disorder” (Bioorg Med Chem, 2007).
